Reference: ChEMBL document CHEMBL5252543, “Ester-prodrugs of ethambutol control its antibacterial activity and provide rapid screening for mycobacterial hydrolase activity” (2017)
One block for each compound: values may come before it.

Assays:
Format in all cases: functional
Settings in all cases: 72 h, time 3 day
[1] = tested on: Mycolicibacterium smegmatis; experiment: Antimicrobial activity against Mycobacterium smegmatis assessed as bacterial growth inhibition preincubated with PLE and PMSF for 1 hr measured after 3 days by multimode plate reader analysis
Procedure, shortened: (§1)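 MIC99 in M. smegmatis with esterase pretreatment. The highest-concentration sample (50 μg/mL) was preincubated 1 h at RT with pig liver esterase (0.1 mg/mL), alone or with PMSF (1 mM), before serial dilution and 1:1 mixing with M. smegmatis in Middlebrook (final 25 to 0.012 μg/mL). Growth read as A600 after 72 h at 37 °C, 225 rpm.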

[2] = tested on: Mycolicibacterium smegmatis; experiment: Antimicrobial activity against Mycobacterium smegmatis assessed as bacterial growth inhibition measured after 3 days by multimode plate reader analysis
Procedure, shortened: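 MIC99 in M. smegmatis broth. Compounds serially diluted in Middlebrook media, then diluted 1:1 with M. smegmatis in Middlebrook (final 25 μg/mL to 0.012 μg/mL). Plates grown 72 h at 37 °C, 225 rpm; growth read as A600.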

[3] = tested on: Mycolicibacterium smegmatis; experiment: Antimicrobial activity against Mycobacterium smegmatis assessed as bacterial growth inhibition preincubated with PLE for 1 hr measured after 3 days by multimode plate reader analysis; procedure, shortened: as §1

MIC99 [1]: 6.3 µg/mL | MIC99 [2]: 6.3 µg/mL | MIC99 [3]: 0.39 µg/mL
SMILES: CC[C@@H](COC(=O)C(C)C)NCCN[C@@H](CC)COC(=O)C(C)C.Cl.Cl

MIC99 [1]: 0.78 µg/mL | MIC99 [2]: 0.78 µg/mL | MIC99 [3]: 0.78 µg/mL
SMILES: CCC(=O)OC[C@H](CC)NCCN[C@@H](CC)COC(=O)CC.Cl.Cl

MIC99 [1]: 6.3 µg/mL | MIC99 [2]: 6.3 µg/mL | MIC99 [3]: 0.78 µg/mL
SMILES: CC[C@@H](COC(=O)C(C)(C)C)NCCN[C@@H](CC)COC(=O)C(C)(C)C.Cl.Cl

Further lines, the compound ahead of its results:

SMILES: CC[C@@H](COC(=O)C1(C)CC1)NCCN[C@@H](CC)COC(=O)C1(C)CC1.Cl.Cl
MIC99 [1]: 25 µg/mL | MIC99 [2]: 13 µg/mL | MIC99 [3]: 0.78 µg/mL

SMILES: CCC(CC)C(=O)OC[C@H](CC)NCCN[C@@H](CC)COC(=O)C(CC)CC.Cl.Cl
MIC99 [1]: 0.78 µg/mL | MIC99 [2]: 1.6 µg/mL | MIC99 [3]: 0.2 µg/mL

SMILES: CC[C@@H](COC(=O)C1CCC1)NCCN[C@@H](CC)COC(=O)C1CCC1.Cl.Cl
MIC99 [1]: 6.2 µg/mL | MIC99 [2]: 3.1 µg/mL | MIC99 [3]: 0.39 µg/mL

SMILES: CC[C@@H](COC(=O)C1CCCC1)NCCN[C@@H](CC)COC(=O)C1CCCC1.Cl.Cl
MIC99 [1]: 1.6 µg/mL | MIC99 [2]: 6.3 µg/mL | MIC99 [3]: 0.098 µg/mL

SMILES: CC[C@@H](COC(=O)CC(C)C)NCCN[C@@H](CC)COC(=O)CC(C)C.Cl.Cl
MIC99 [1]: 0.39 µg/mL | MIC99 [2]: 6.3 µg/mL | MIC99 [3]: 0.2 µg/mL

SMILES: CC[C@@H](CO)NCCN[C@@H](CC)CO.Cl.Cl [ETHAMBUTOL HYDROCHLORIDE]
MIC99 [1]: 0.098 µg/mL | MIC99 [2]: 0.098 µg/mL | MIC99 [3]: 0.098 µg/mL
